# Measurements gathered from unrelated publications.
# Compare with care: the assays were run in different laboratories.
# Effect on: cell growth or viability
Structure (SMILES),cell line,technique,concentration,time,endpoint,result
Nc1cc(C(F)(F)F)c(-c2cc(N3CCOCC3)nc(N3CCOCC3)n2)cn1,MB002,,,7 days,IC50,172 nM
COc1cc(Nc2nccc(-c3cnn4nc(OC)ccc34)n2)cc(C(F)(F)F)c1,SK-LU-1,ATP luminescence,,,IC50,1100 nM
COc1ccc(-c2ccc(-c3ccc(C(=N)N)nc3)s2)cc1Cl,SK-MEL-5,SRB,,,GI50,1820 nM
CCCCCCCCCC(=O)N[C@@H](Cc1c[nH]c2ccccc12)C(=O)N[C@H](CC(N)=O)C(=O)N[C@@H](CC(=O)O)C(=O)N[C@@H]1C(=O)NCC(=O)N[C@@H](CCCNC(=O)CCC(=O)N2Cc3ccccc3-c3c(nnn3CCC[C@H](NC(=O)CCCCC[N+]3=C(C=CC4=CC(=CC=C5N(C)c6ccccc6C5(C)C)CCC4)C(C)(C)c4ccccc43)C(=O)NCCCCNC(=O)CCC(=O)N3Cc4ccccc4-c4c(nnn4CCOCCOCCOCCNC(=O)CN4CCN(CC(=O)NCCNC(=O)c5cccc(O)c5O)CCN(CC(=O)NCCNC(=O)c5cccc(O)c5O)CCN(CC(=O)NCCNC(=O)c5cccc(O)c5O)CC4)-c4ccccc43)-c3ccccc32)C(=O)N[C@@H](CC(=O)O)C(=O)N[C@H](C)C(=O)N[C@@H](CC(=O)O)C(=O)NCC(=O)N[C@H](CO)C(=O)N[C@@H]([C@H](C)CC(=O)O)C(=O)N[C@@H](CC(=O)c2ccccc2N)C(=O)O[C@@H]1C,KB 3-1,WST-1,,,Kb,> 64000 nM
Cc1cc2c(cc1N1C(=O)c3cccc4c(CCCO)ccc(c34)C1=O)n(C)c(=O)n2C (racemic),SW-403,resazurin,,,GI50,> 10000 nM
CC(=O)c1c(C)c2cnc(Nc3ccc(N4CCNCC4)cn3)nc2n(C2CCCC2)c1=O,BT-474,resazurin,,,GI50,200 nM
CC(=O)c1c(C)c2cnc(Nc3ccc(N4CCNCC4)cn3)nc2n(C2CCCC2)c1=O,MB002,,,7 days,IC50,10.8 nM
CC(=O)Nc1cccc(-n2c(=O)n(C3CC3)c(=O)c3c(Nc4ccc(I)cc4F)n(C)c(=O)c(C)c32)c1,Calu-6,resazurin,0.1 µM,72 h,viability,62.6%
CC(=O)c1sc(=NN=C(C)c2c(O)c3ccccc3oc2=O)n(C)c1C,human Skin fibroblast,MTT,,48 h,IC50,> 100000 nM
O=C(NC[C@H](O)CO)c1ccncc1Nc1ccc(I)cc1F,MB002,,,7 days,IC50,> 10000 nM
COc1cc2c(Nc3ccc(Br)cc3F)ncnc2cc1OCC1CCN(C)CC1,BT-474,ATP luminescence,,72 h,GI50,5910 nM
COc1c(C)cnc(Cn2cnc3c(Cl)nc(N)nc32)c1C,MB002,,,7 days,IC50,97.4 nM
CC(C)C[C@H](NC(=O)[C@H](Cc1ccccc1)NC(=O)c1cnccn1)B(O)O,SW948,ATP luminescence,,,IC50,12 nM
